UBC13 polyUb – UBC13 polyubiquitin chain formation inhibitors, primary screen, biochemical, TR-FRET, uHTS; Ubiquitin-conjugating enzyme E2 N (Homo sapiens), P61088; inhibition, % at 20 µM; hit rate 0.47% among 330,000; AID 485273, 2010; in the data active = inhibition above about 45%, passing the limit was not always enough
Target sequence (P61088 whole entry, looked up): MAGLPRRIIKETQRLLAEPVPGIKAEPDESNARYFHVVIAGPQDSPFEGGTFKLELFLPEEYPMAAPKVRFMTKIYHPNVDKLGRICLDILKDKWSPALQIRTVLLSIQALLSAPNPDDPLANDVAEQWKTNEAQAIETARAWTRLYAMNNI
Apaf-1 inh – inhibitors of human Apaf-1 apoptosome, primary screen, biochemical, DEVD-Rh110 fluorescence, uHTS. Apoptotic protease-activating factor 1 (Homo sapiens), O14727. reconstituted apoptosome caspase-3 activity. inhibition, % at 20 µM. hit rate 0.71% among 330,000. AID 489030, 2010; active = inhibition of at least 40% at 20 µM;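 note: plate controls were DMSO wells for no effect and DEVD-CHO caspase inhibitor wells for full effect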
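System: Apoptosome proteins | Medium: Hepes pH 7.5 with detergent and BSA | Also added: Cytochrome c trigger plus (Z-DEVD)2-Rh110 caspase-3 substrate | Incubation: 30 min compound preincubation, 50 min activation, room temperature | Detection: Rhodamine 110 fluorescence at Ex 480/Em 540 nm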
PREPL inhibitor – PREPL enzyme inhibitors, primary screen, biochemical, fluorescence polarization | inhibition, % at 5.96 µM | recombinant PREPL, fluorescence polarization activity-based probe | AID 2751, 2010 | hit rate 0.68% among 320,000 | Prolyl endopeptidase-like (Homo sapiens), Q4J6C6;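 note: 0% = enzyme with DMSO and 100% = wells lacking enzyme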
EBNA-1 inhibitor – EBNA-1 DNA-binding inhibitors, primary screen, biochemical, fluorescence polarization | inhibition, % at 14.8 µM | hit rate 0.34% among 300,000; in the data active = inhibition above about 28%
ZTA counter – blocks Epstein-Barr virus ZTA, an EBNA-1 counter-screen; inhibition, % at 11 µM; P03206; ZTA-DNA binding, fluorescence polarization; AID 2234; hit rate 0.15% among 320,000; in the data active = inhibition above about 33%
Target sequence (P03206 whole entry, looked up): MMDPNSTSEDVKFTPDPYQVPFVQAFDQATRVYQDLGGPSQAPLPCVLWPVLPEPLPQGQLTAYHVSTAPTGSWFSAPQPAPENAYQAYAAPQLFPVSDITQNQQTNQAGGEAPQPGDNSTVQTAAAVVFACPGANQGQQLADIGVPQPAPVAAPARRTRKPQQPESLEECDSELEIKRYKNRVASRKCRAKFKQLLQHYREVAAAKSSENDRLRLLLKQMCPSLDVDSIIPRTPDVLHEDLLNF
PREPL confirm – human PREPL enzyme inhibitors, confirmation, biochemical, fluorescence polarization; shares compounds with PREPL inhibitor; recombinant PREPL, fluorescence polarization activity probe; inhibition, % at 5.96 µM; hit rate 67% among 2,000; AID 2803, 2010;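 note: 0% = protein with DMSO and 100% = wells lacking protein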
Numbers without * were called inactive; . = not tested or not shown. In the library only some 1.7% were active in any assay of this set; here they are far more common. Cut-off read from the data, not from the text of the source, unless noted: active = inhibition above about 43%; inactive = the rest.

SMILES	UBC13 polyUb	Apaf-1 inh	PREPL inhibitor	EBNA-1 inhibitor	ZTA counter	PREPL confirm
COC(=O)c1c(N)n(CCCN2CCOCC2)c2nc3ccccc3nc12	-2	-72	9	0	10	.
Cc1ccc(Cn2c(=S)[nH]c3ccccc3c2=O)cc1	14	0	12	-8	3	.
COC(=O)CCC(=O)OC1(C)C(=O)C2=CN(c3ccccc3)C(c3ccc(OC)cc3)=CC2=C(Br)C1=O (stereo not given)	-102	23	30	4	5	.
CN1CCN(C(=O)C2=C[C@@H](c3ccc(C(F)(F)F)cc3)C[C@@H](OCCCCO)O2)CC1	3	1	45*	-3	-23	54*
CCN(CC)CCN(C(=O)c1ccc2c(c1)CCCC2)c1nc2cc(OC)c(OC)cc2s1	32	48*	49*	3	-14	34
CCOC(=O)CCC(NC(=O)CC(=O)NC(CCC(=O)OCC)C(=O)OCC)C(=O)OCC (stereo not given)	11	-9	0	1	16	.
CCCc1nnc(SCC(=O)Nc2nnc(CC)s2)n1CC1CCCO1 (stereo not given)	1	9	4	6	4	.
Cc1ccc(C)c(C(=O)OCC(=O)Nc2cccc(S(=O)(=O)NC3=NCCCCC3)c2)c1	16	-18	46*	-3	-1	33
COc1cc(C2NCCc3c2[nH]c2ccccc32)ccc1OC(C)C (stereo not given)	15	-2	44*	-9	7	41
O=C(CNC(=O)c1ccco1)NCC(c1ccco1)N1CCCCC1 (stereo not given)	10	14	73*	.	1	13
COc1ccc(NS(=O)(=O)c2cc(NC(=O)c3cc(F)c(F)c(F)c3F)ccc2N2CCCC2)cc1	-8	-8	46*	2	6	39
O=C(c1ccco1)[C@@H]1[C@@H]2C(=O)N(c3ccc(F)cc3)C(=O)[C@@H]2[C@H]2C=Cc3ccccc3N21	.	.	-5	-9	4	.
CCCCC(C(=O)NC1CCCC1)N(Cc1ccccc1)C(=O)c1snc(C(N)=O)c1N (stereo not given)	14	16	-4	-3	8	.
O=[N+]([O-])c1ccc(C(O)CN=Cc2ccc(O)cc2O)cc1 (stereo not given)	-1	-12	49*	-2	-3	11
CC(=O)c1c(C)[nH]c(C(=O)Nc2ccc(F)cc2F)c1C	0	0	3	1	4	.
CCOC(=O)c1cnc(SCc2nc(N)nc(Nc3ccc(C)cc3)n2)nc1N	0	14	-25	-2	9	.
CCNc1cc(O)ccc1C	-17	9	70*	.	6	15
Cc1ccccc1NC(=S)N(CCc1c(C)[nH]c2ccc(F)cc12)Cc1ccncc1	12	6	20	-5	-3	.
CCCn1c(SCC(=O)c2c[nH]c3ccccc23)nnc1-c1ccncc1	-2	15	44*	7	-7	35
CNC(=S)N1N=C(c2ccc(C)cc2)CC1c1ccc(N(C)C)cc1 (stereo not given)	18	22	51*	-6	-14	57*
Cn1c(N2CCOCC2)nc2c1c(=O)n(Cc1ccc(Cl)c(Cl)c1)c(=O)n2C	9	1	44*	-1	12	26
COc1ccc(/C=N/Nc2nc(-c3cccnc3)nc3ccccc23)cc1OC	-13	15	40	-13	-4	.
CC(C)OCCCNC(=S)Nc1ccc2nc3n(c(=O)c2c1)CCCCC3	-1	0	0	-15	-27	.
Cc1cc(N)ccc1N1CCCC1	-1	65*	57*	5	5	45*
OCc1nc2ccccc2n1CCCOc1ccccc1	3	-22	3	-5	20	.
SMILES	UBC13 polyUb	Apaf-1 inh	PREPL inhibitor	EBNA-1 inhibitor	ZTA counter	PREPL confirm
CN(C)CCCn1c(=O)n(CCc2ccccc2)c(=O)c2c3c(sc21)CCCCC3	39	22	21	-11	5	.
CC(=O)c1c(C(C)=O)c(C)n(-c2cccc([N+](=O)[O-])c2)c1C	0	5	13	9	-12	.
O=C1N[C@@H](Cc2ccccc2)COC(=O)[C@H](Cc2ccc(F)cc2)C/C=C\C[C@H]1CC(=O)N(CCO)Cc1ccccc1	23	27	31	.	.	.
CCn1c(=O)c(C(=O)Nc2ccc(C)cc2C)c(O)c2ccccc21	15	11	47*	-16	-5	6
N#Cc1c(N)nc2c3c(sc(=N)c2c1N)NC(=O)CC3c1ccccc1 (stereo not given)	5	16	50*	-8	-9	40
COC(=O)[C@@]12CCCCN1[C@H](c1ccc(-c3ccccc3)cc1)[C@H]1C(=O)N(C)C(=O)[C@H]12	8	21	3	8	5	.
CCOC(=O)Cn1c(COc2ccccc2OC)[n+](C)c2ccccc21	5	-7	-7	5	-4	.
CC(C)CC(c1nnnn1Cc1cccs1)N1CCN(c2nc3ccccc3s2)CC1 (stereo not given)	-1	30	44*	7	0	33
O=C(O)c1ccc(N/N=C/c2ccc(-c3cccc(Cl)c3)o2)cc1	6	-9	57*	5	-4	55*
N#C/C(=C/c1ccc(O)c(O)c1)c1nc2ccccc2[nH]1	-132	2	60*	-3	13	48*
CCN(CC)c1ccc(-c2nn3c(-c4ccccc4OC)nnc3s2)cc1	18	30	57*	-8	-1	39
Cc1ccc(N(Cc2ccccc2)C(=O)c2cccc(S(=O)(=O)N3CC(C)OC(C)C3)c2)cc1 (stereo not given)	-6	30	12	-8	4	.
O=C1OC[C@H]2CCCN2C(=O)[C@@H](CC(=O)N(CCO)Cc2ccccc2)C/C=C\C[C@H]1Cc1ccc(F)cc1	20	15	54*	.	.	45*
COC(=O)CCC(=O)OC1(C)C(=O)C2=CN(CC(C)C)C(c3ccc(OC)cc3)=CC2=C(Br)C1=O (stereo not given)	-97	52*	74*	9	-7	48*
CN(C)c1ccc(C(CNC(=O)c2ccccc2F)c2c[nH]c3ccccc23)cc1 (stereo not given)	-32	22	47*	-5	4	51*
Nc1[nH]n2c(=O)c3c(nc2c1N=Nc1ccccc1)CCCC3	-210	28	64*	-15	-11	60*
Cc1cc(C)n2nc(CC#N)c(C#N)c2n1	10	-4	18	5	4	.
CSc1ccc(-c2nc3cnccn3c2Nc2ccc3c(c2)OCO3)cc1	-10	22	50*	-6	-8	48*
